{"data": "Experimental data from different studies", "organism": "Mycobacterium tuberculosis", "observed": "microbial growth"}
{"SMILES": "CCCCOc1ccc2nc3ccc(=O)cc-3oc2c1", "setting": "7 days", "quantity": "MIC90", "value": "≤ 10 µM"}
{"SMILES": "O=C1c2ccccc2NC(c2cc([N+](=O)[O-])ccc2O)N1/N=C/c1cc([N+](=O)[O-])ccc1O (centres unmarked)", "test system": "ATCC25177 H37RA", "setting": "14 days", "quantity": "MIC", "value": "64 µg/mL"}
{"SMILES": "CCOC(=O)C1=C(C)NC(=O)NC1c1ccc([N+](=O)[O-])o1 (centres unmarked)", "test": "resazurin", "test system": "H37RV", "quantity": "MIC", "value": "20.1 µM"}
{"SMILES": "CC(C)/N=c1\\cc2n(-c3ccc(Cl)cc3)c3ccccc3nc-2cc1Nc1ccc(Cl)cc1", "setting": "7 days", "quantity": "MIC90", "value": "0.39 µM"}
{"SMILES": "NNC(=O)c1ccncc1", "test": "resazurin", "test system": "H37RV", "setting": "0.212 µM", "quantity": "inhibition", "value": "44%"}
{"SMILES": "O=C(O)c1cn(C2CC2)c2cc(N3CCNCC3)c(F)cc2c1=O", "test system": "ATCC25177 H37RA", "setting": "14 days", "quantity": "MIC", "value": "16 µg/mL"}
{"SMILES": "CC[C@@H](CO)NCCN[C@@H](CC)CO", "test": "resazurin", "test system": "H37RV", "quantity": "MIC", "value": "7.64 µM"}
{"SMILES": "CC(=O)OCOc1ccc2nc3ccc(=O)cc-3oc2c1", "setting": "7 days", "quantity": "MIC90", "value": "34 µM"}
{"SMILES": "CCOC(=O)C1=C(C)NC(=S)NC1c1cn(-c2ccccc2)nc1-c1ccccc1 (centres unmarked)", "test": "resazurin", "test system": "H37RV", "quantity": "MIC", "value": "59.7 µM"}
{"SMILES": "COc1c(N2CC3CCCN(C(=O)OCc4ccc([N+](=O)[O-])cc4)C3C2)c(F)cc2c(=O)c(C(=O)O)cn(C3CC3)c12 (centres unmarked)", "test system": "H37RV", "quantity": "MIC", "value": "> 8 µM"}
{"SMILES": "CSCOc1ccc2nc3ccc(=O)cc-3oc2c1", "setting": "7 days", "quantity": "MIC90", "value": "47 µM"}
{"SMILES": "COc1c(N2CC3CCCNC3C2)c(F)cc2c(=O)c(C(=O)OCc3cnc([N+](=O)[O-])s3)cn(C3CC3)c12 (centres unmarked)", "test system": "H37RV", "quantity": "MIC", "value": "0.25 µM"}
{"SMILES": "CCOC(=O)C1=C(C)NC(=NNS(=O)(=O)c2ccccc2)NC1c1cn(-c2ccccc2)nc1-c1ccccc1 (centres unmarked)", "test": "resazurin", "test system": "H37RV", "quantity": "MIC", "value": "44.6 to 45.8 µM"}
{"SMILES": "CN[C@@H]1[C@H](O)[C@H](NC)[C@H]2O[C@@]3(O)C(=O)C[C@@H](C)O[C@H]3O[C@@H]2[C@H]1O", "test": "broth dilution", "test system": "H37RV", "setting": "7 days", "quantity": "MIC", "value": "100 µg/mL"}
